# Calls of active or inactive are those of the source.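 The calls were made as follows, unless noted: active = fluorescence slope after compound addition differing from the mean of all screened samples at 99.7% confidence, in either direction; inactive = the rest.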
# Legend:
# [1] = inhibitors of TNFa-induced NFkB p65 translocation, primary screen, imaging, HUVEC, MLSMR starter and 10KST1 sets (AID 438;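 active = inhibition above 20% together with a positive visual image hit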;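 also: compound added about 3h40 before a 20 min TNFalpha stimulation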;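 as to inhibition: signal is the nuclear over cytoplasmic p65 intensity ratio per well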); conditions: HUVEC TNFa-induced p65 nuclear translocation; cell count: measured here: nuclei count (cytotoxicity indicator), at 2.08 µM; inhibition: at 2 µM, stronger effect = higher value, 0% TNFa-plus-vehicle, 100% no-TNFa wells
# [2] = endothelial E-selectin expression blockers – imaging, HUVEC, immunofluorescence, MLSMR starter and 10KST1 sets, primary screen (AID 487;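 active = visually confirmed hit in the image check and inhibition above 20%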;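 as to inhibition: signal is fraction of cell area covered by stained E-selectin grains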;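 as to nuclei count: 100% = median nuclei count of all wells on the same plate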); conditions: HUVEC TNFalpha-induced E-selectin immunofluorescence imaging, at 2 µM; inhibition: stronger effect = higher value; nuclei count: measured here: cell number, toxicity
# [3] = Primary imaging screen for DUSP6 inhibitors that restore phospho-Erk in transfected HeLa cells, chemical complementation (AID 609;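 active = compounds giving at least 50% inhibition in the cell-based MKP-3 phosphatase rescue imaging test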;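 as to inhibition: phospho-Erk level distribution per well compared with pooled transfected vehicle control wells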); conditions: HeLa MKP-3 transfected, phospho-Erk imaging KS statistic, at 10 µM, cells stimulated with TPA for 15 min
# [4] = target: Dual specificity protein phosphatase 6 (Homo sapiens) (UniProt Q16828); assay: as above; conditions: HeLa MKP-3 transfected, phospho-Erk imaging KS statistic; at 10 µM; stronger effect = higher value; cells stimulated with TPA for 15 min
# [5] = target: Voltage-gated potassium channel subunit beta-2 (Rattus norvegicus) (UniProt P62483); assay: inhibitors of rat Kvbeta2 reductase activity – biochemical, NADPH fluorescence, primary screen (AID 622;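 active = fluorescence slope higher than the sample average by over 3 SD, cut at about -0.22 in these data, passing the limit was not always enough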;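 also: slope of raw intensity against log time taken from 70 to 1610 s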); conditions: recombinant KvBeta, 4-cyanobenzaldehyde reduction, at 10 µM, stronger effect = higher value
# [6] = target: Voltage-gated potassium channel subunit beta-2 (Rattus norvegicus) (UniProt P62483); assay: enhancers of rat Kvbeta2 NADPH turnover – biochemical, NADPH fluorescence, primary screen (AID 623;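 active = NADPH fluorescence slope more negative than the mean of all samples by about 3 SD, 99.7% confidence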;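 also: fluorescence intensity change per second fitted from 20 to 320 s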); conditions: Recombinant KvBeta, NADPH fluorescence decrease slope, 10 min; at 10 µM; stronger effect = lower value
# [7] = target: Alpha-2C adrenergic receptor (Homo sapiens) (UniProt P18825); assay: compounds altering alpha2C-coupled GIRK flux – cell-based, HEK293 alpha2C/GIRK1/2, thallium flux, primary screen (AID 624); conditions: thallium flux BTC fluorescence, at 10 µM, actives lie on both sides;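 also: slope of fluorescence ratio to pre-addition baseline per second over 15 to 24 s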
# [8] = inhibitors of larval lipid processing in zebrafish, primary screen, whole organism, PED6 fluorescence, gall bladder and intestine (AID 686;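 active = a full or partial loss of lipid-probe fluorescence in the fish gall bladder, intestine or both, judged by eye; inactive = no fluorescence loss, or compound toxic to the fish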;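 also: larvae 5 to 7 days old with five fish per well; signal comes from phospholipase A2 cleavage of quenched PED6 carried via bile; overnight exposure to compound and PED6 before scoring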); conditions: Zebrafish larvae PED6 lipid processing, fluorescence scoring; screened at 20 µM (by protocol)
# How it was run: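 Test system – live zebrafish larvae aged 5-7 days, whole organism · Buffer or medium – E3 fish medium · Reagent – quenched phospholipase substrate PED6, 100 nM final, ingested by larvae · Doses – 20 µM single dose · Incubation – overnight compound and PED6 incubation · Technique – visual fluorescence microscopy scoring of gall bladder, gut · Read-out basis – visual per-well fluorescence inhibition score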
# [9] = loss of swimming-algae plug formation – whole organism, Chlamydomonas reinhardtii, WT vs cilia-less mutant, absorbance, 96-well, primary screen (AID 463189;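 active = inhibition at or above 50% relative to wild type and mutant plate controls; inactive = inhibition below 50%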;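 also: 0% = wild type cc124 cells in DMSO and 100% = ciliumless bld1 mutant cells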); conditions: Chlamydomonas reinhardtii gravitaxis, OD600 absorbance, 2 days; at 10 µM; stronger effect = higher value
# [10] = measured here: cell density z-score
# [11] = measured here: nuclear c-Myc green intensity z-score
# [12] = measured here: nuclear pErk red intensity z-score, stronger effect = higher value
# Sequence of Dual specificity protein phosphatase 6 (Homo sapiens) (Q16828 whole entry, looked up): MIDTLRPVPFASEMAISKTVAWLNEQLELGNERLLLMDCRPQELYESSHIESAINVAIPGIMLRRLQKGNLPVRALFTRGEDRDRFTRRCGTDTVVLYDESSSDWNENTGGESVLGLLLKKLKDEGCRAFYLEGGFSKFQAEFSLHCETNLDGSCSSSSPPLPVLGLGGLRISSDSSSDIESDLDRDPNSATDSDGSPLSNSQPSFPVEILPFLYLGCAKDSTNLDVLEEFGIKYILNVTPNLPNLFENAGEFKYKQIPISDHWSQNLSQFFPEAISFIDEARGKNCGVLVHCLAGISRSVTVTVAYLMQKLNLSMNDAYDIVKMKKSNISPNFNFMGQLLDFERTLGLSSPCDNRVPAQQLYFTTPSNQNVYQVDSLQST
# Sequence of Voltage-gated potassium channel subunit beta-2 (Rattus norvegicus) (P62483 whole entry, looked up): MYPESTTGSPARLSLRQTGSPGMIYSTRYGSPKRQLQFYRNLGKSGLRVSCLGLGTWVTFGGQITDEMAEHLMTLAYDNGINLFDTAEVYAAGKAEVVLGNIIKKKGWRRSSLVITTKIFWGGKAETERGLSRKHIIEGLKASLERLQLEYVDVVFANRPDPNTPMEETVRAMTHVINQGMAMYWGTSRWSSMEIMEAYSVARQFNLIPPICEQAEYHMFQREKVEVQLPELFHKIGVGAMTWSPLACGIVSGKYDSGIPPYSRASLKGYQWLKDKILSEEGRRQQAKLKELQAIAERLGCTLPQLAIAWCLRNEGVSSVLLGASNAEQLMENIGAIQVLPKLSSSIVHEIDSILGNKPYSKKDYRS
# Sequence of Alpha-2C adrenergic receptor (Homo sapiens) (P18825 whole entry, looked up): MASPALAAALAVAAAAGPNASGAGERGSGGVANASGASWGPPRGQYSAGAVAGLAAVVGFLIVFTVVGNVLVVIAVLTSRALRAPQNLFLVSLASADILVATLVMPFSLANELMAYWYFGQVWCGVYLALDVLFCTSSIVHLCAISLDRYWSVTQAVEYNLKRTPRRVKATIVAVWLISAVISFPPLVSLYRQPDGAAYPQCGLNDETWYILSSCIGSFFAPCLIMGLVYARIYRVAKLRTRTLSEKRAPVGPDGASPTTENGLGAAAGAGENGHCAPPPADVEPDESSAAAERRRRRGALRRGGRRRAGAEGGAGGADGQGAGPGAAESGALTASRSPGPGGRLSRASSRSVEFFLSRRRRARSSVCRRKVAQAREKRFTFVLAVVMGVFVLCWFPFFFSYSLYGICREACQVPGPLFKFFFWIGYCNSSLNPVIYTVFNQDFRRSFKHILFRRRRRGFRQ
Structure (SMILES),cell count [1],inhibition [1],inhibition [2],nuclei count [2] [%],"z-score [3, 10]","z-score [3, 11]","z-score [3, 12]",inhibition [4],fluorescence slope [5],NADPH fluorescence slope [6],slope [7],outcome [8],inhibition [9]
COc1cc(-c2nn3c(-c4ccco4)nnc3s2)cc(OC)c1OC,483,-2.2% (inactive),-67.5% (inactive),99.3,-0.638,-0.467,0.841,-2.47% (inactive),-0.471 (inactive),3.2e-05 (inactive),0.0061 (inactive),inactive,4.86% (inactive)
Cc1ccc2c(c1)[C@@H]1CN(C)CC[C@@H]1N2S(=O)(=O)c1ccc(F)cc1,507,-8.3% (inactive),-69% (inactive),199,-0.629,-0.478,-0.18,-8.27% (inactive),-0.324 (inactive),-2.1e-06 (inactive),0.00411 (inactive),inactive,10.5% (inactive)
CCOc1nc(SC(C(C)=O)C(=O)Nc2ccccc2)nc(N(C)C)n1 (stereo not given),302,-20.6% (inactive),10.9% (inactive),91.5,0.486,-0.655,-1.33,10.5% (inactive),-0.456 (inactive),-9.6e-06 (inactive),0.00845 (inactive),inactive,-7.41% (inactive)
Cc1cc(=O)oc(C)c1C(=O)N1CCN(Cc2ccc3c(c2)OCO3)CC1,387,-8.4% (inactive),-58.3% (inactive),158,-0.184,-0.833,-0.4,9.42% (inactive),-0.451 (inactive),-0.000128 (inactive),0.00491 (inactive),inactive,21.2% (inactive)
CCCc1cc(-n2ccnc2C)n2c(nc3ccccc32)c1C#N,536,-42.1% (inactive),-109% (inactive),153,-0.822,-0.981,0.35,-15% (inactive),-0.415 (inactive),-3.2e-05 (inactive),0.00567 (inactive),inactive,4.33% (inactive)
ONC(=Nc1ccccc1)C(=Nc1ccccc1)NO,348,-0.3% (inactive),-28.3% (inactive),100,1.37,1.46,0.663,17% (inactive),-0.542 (inactive),-6e-05 (inactive),0.00535 (inactive),inactive,25.5% (inactive)
CC(C)Oc1ccc(/C(O)=C2/C(=O)C(=O)N(CCN(C)C)C2c2ccco2)cc1 (stereo not given),481,-1% (inactive),-6.9% (inactive),112,-0.569,-0.19,-0.239,-1.12% (inactive),-0.324 (inactive),1.4e-05 (inactive),0.00581 (inactive),inactive,6.02% (inactive)
O=C(c1nsnc1-c1ccccc1O)N1CCCCC1,500,-8% (inactive),-58.8% (inactive),86.9,0.333,0.0172,0.334,17.8% (inactive),-0.563 (inactive),-9.1e-06 (inactive),0.007 (inactive),inactive,24.8% (inactive)
COc1ccc(-c2nn3c(COc4ccccc4)nnc3s2)cc1OC,597,-0.7% (inactive),33.6% (inactive),96.3,1.18,-0.256,-1,-0.674% (inactive),-0.395 (inactive),-6e-05 (inactive),0.00544 (inactive),inactive,-1.36% (inactive)
O=C(CNC1C(=O)Nc2ccccc21)Sc1ccccc1 (stereo not given),636,-12.1% (inactive),-63.1% (inactive),118,1.09,-0.106,-0.738,14.4% (inactive),-0.383 (inactive),-1.8e-06 (inactive),0.00502 (inactive),inactive,-11.8% (inactive)
